≈ marks a conversion by molar mass, not a printed value. Calls of active or inactive are those of the source. No cut-off for these calls is given here.
What was measured:
[1] = tested on: Candida albicans; experiment: Antifungal activity against Candida albicans ATCC 10231 by NCCLS method; type: functional
Summary of the method: (§1)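 Broth dilution per NCCLS yeast reference method, in HEPES-buffered RPMI with 1% DMSO. MIC80 is the lowest concentration giving more than 80% growth inhibition versus positive (no-drug) controls. Read by visual scoring, not absorbance. Highest level tested 125 µg/mL.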

[2] = tested on: Nakaseomyces glabratus; experiment: Antifungal activity against Candida glabrata ATCC 48435 by NCCLS method; type: functional; summary of the method: as §1
[3] = tested on: Vero; experiment: Cytotoxicity against african green monkey Vero cells assessed as reduction in cell viability at MIC80 after 24 hrs by CellTiter 96 non-radioactive cell proliferation assay relative to control; type: cell-based; settings: chlorocebus sabaeus
Summary of the method: (§2)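 Cells exposed for 24 h at 37 °C, 5% CO2, to compound diluted in medium at the antifungal MIC and at 5, 10 and 100× MIC. Tetrazolium dye added for 1–4 h, then stop solution for 1 h at room temperature. Formazan read at 570 nm. Viability is the drug-well/no-drug (1% DMSO) control absorbance ratio, with control set to 100%. 0.1% saponin served as the death control. Triplicates, mean ± SD.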

[4] = tested on: Vero (Chlorocebus sabaeus); experiment: Cytotoxicity against African green monkey Vero cells assessed as reduction in cell viability at MIC80 after 24 hrs by CellTiter 96 non-radioactive cell proliferation assay
[5] = tested on: Vero; experiment: Cytotoxicity against african green monkey Vero cells assessed as reduction in cell viability at 100 times MIC80 after 24 hrs by CellTiter 96 non-radioactive cell proliferation assay; type: cell-based; settings: chlorocebus sabaeus; summary of the method: as §2
[6] = tested on: HepG2; experiment: Cytotoxicity against human HepG2 cells assessed as reduction in cell viability at 100 times MIC80 after 24 hrs by CellTiter 96 non-radioactive cell proliferation assay; type: cell-based; settings: hepg2, 24 h; summary of the method: as §2
[7] = tested on: Nakaseomyces glabratus; experiment: Antifungal activity against Candida glabrata ATCC 48435 at 125 ug/ml by NCCLS method; type: functional, organism-based
[8] = tested on: Candida albicans; experiment: Antifungal activity against Candida albicans ATCC 10231 at 125 ug/ml by NCCLS method; type: functional, organism-based

Compound | MIC80 [2] | Activity [7] | Activity [8] | also measured
Cc1ccc(O)c(/C=N/NC(=O)c2ccc([N+](=O)[O-])cc2)c1 | 0.125 µg/mL (≈ 0.418 µM) |  |  | MIC80 [1]: 0.5 µg/mL (≈ 1.67 µM); Activity [3]: 20%; Activity [4]: 20%
O=C(N/N=C/c1cc(Cl)ccc1O)c1ccccc1 | 0.5 µg/mL (≈ 1.82 µM) |  |  | Activity [5]: Non-toxic; MIC80 [1]: 0.5 µg/mL (≈ 1.82 µM); Activity [6]: Non-toxic
O=S(=O)(N/N=C/c1ccccc1O)c1ccccc1 | 125 µg/mL (≈ 452 µM) | inactive | inactive | 
N/N=C/c1ccccc1O | 4 µg/mL (≈ 29.4 µM) |  |  | Activity [5]: Non-toxic; MIC80 [1]: 16 µg/mL (≈ 118 µM); Activity [6]: Non-toxic
Cc1ccc(S(=O)(=O)N/N=C/c2ccccc2O)cc1 | inactive | inactive | inactive | 
O=[N+]([O-])c1ccc(O)c(/C=N/NS(=O)(=O)c2ccccc2)c1 |  | inactive | inactive | 
O=[N+]([O-])c1ccc(S(=O)(=O)N/N=C/c2cc(Br)ccc2O)cc1 |  | inactive | inactive | 
Cc1ccc(O)c(/C=N/NC(=O)c2ccccc2)c1 | 1 µg/mL (≈ 3.93 µM) |  |  | MIC80 [1]: 1 µg/mL (≈ 3.93 µM); Activity [3]: 20%; Activity [4]: 20%
O=[N+]([O-])c1cc(/C=N/Nc2ccccc2)c(O)c([N+](=O)[O-])c1 | 4 µg/mL (≈ 13.2 µM) |  |  | Activity [5]: Non-toxic; MIC80 [1]: 2 µg/mL (≈ 6.62 µM); Activity [6]: Non-toxic
Cc1ccc(O)c(/C=N/NS(=O)(=O)c2ccc3ccccc3c2)c1 |  | inactive | inactive | 
COc1ccc(O)c(/C=N/NS(=O)(=O)c2ccc([N+](=O)[O-])cc2)c1 |  | inactive | inactive | 
O=S(=O)(N/N=C/c1cc(Br)ccc1O)c1ccc2ccccc2c1 |  | inactive | inactive | 
Cc1ccc(S(=O)(=O)N/N=C/c2cc(C)ccc2O)cc1 |  | inactive | inactive | 
COc1ccc(S(=O)(=O)N/N=C/c2cc([N+](=O)[O-])ccc2O)cc1 |  | inactive | inactive | 
Cc1ccc(S(=O)(=O)N/N=C/c2cc([N+](=O)[O-])ccc2O)cc1 |  | inactive | inactive | 
O=C(N/N=C/c1ccccc1O)c1ccc([N+](=O)[O-])cc1 | 0.5 µg/mL (≈ 1.75 µM) |  |  | Activity [5]: Non-toxic; MIC80 [1]: 0.5 µg/mL (≈ 1.75 µM); Activity [6]: Non-toxic
COc1ccc(S(=O)(=O)N/N=C/c2cc(Br)ccc2O)cc1 |  | inactive | inactive | 
O=S(=O)(N/N=C/c1cc(Cl)ccc1O)c1ccc(Br)cc1 |  | inactive | inactive | 
Cc1ccc(O)c(/C=N/NS(=O)(=O)c2ccc([N+](=O)[O-])cc2)c1 |  | inactive | inactive | 
Cc1ccc(O)c(/C=N/NS(=O)(=O)c2ccccc2)c1 |  | inactive | inactive | 
COc1ccc(S(=O)(=O)N/N=C/c2ccccc2O)cc1 |  | inactive | inactive | 

From ChEMBL document CHEMBL3352109, “Synthesis and antifungal activity of substituted salicylaldehyde hydrazones, hydrazides and sulfohydrazides” (Bioorg Med Chem, 2014)
